Measurements from ChEMBL document CHEMBL3864121, “Development of ebsulfur analogues as potent antibacterials against methicillin-resistant Staphylococcus aureus” (Bioorg Med Chem, 2016).
In brackets after ≈: the same amount, converted by molar mass. Activity calls are given as the source filed them. The rule behind the calls is not given here.

Legend:
Staphylococcus aureus [1] = assay: Antibacterial activity against methicillin-sensitive Staphylococcus aureus ATCC 6538 measured after overnight incubation by broth double-dilution method; type: functional
In short: (§1)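 MIC by broth double-dilution in liquid Mueller-Hinton medium. Values are reported in µg/mL.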

Staphylococcus aureus [2] = assay: Antibacterial activity against methicillin-sensitive Staphylococcus aureus ATCC 25923 measured after overnight incubation by broth double-dilution method; type: functional; in short: as §1
Staphylococcus aureus [3] = assay: Antibacterial activity against methicillin-sensitive Staphylococcus aureus ATCC 29213 measured after overnight incubation by broth double-dilution method; type: functional; in short: as §1
Staphylococcus aureus [4] = assay: Antibacterial activity against methicillin-resistant Staphylococcus aureus ATCC 33591 measured after overnight incubation by broth double-dilution method; type: functional; in short: as §1
Staphylococcus aureus [5] = assay: Antibacterial activity against methicillin-resistant Staphylococcus aureus 1 measured after overnight incubation by broth double-dilution method; type: functional; in short: as §1
Staphylococcus aureus [6] = assay: Antibacterial activity against methicillin-resistant Staphylococcus aureus 2 measured after overnight incubation by broth double-dilution method; type: functional; in short: as §1
Staphylococcus aureus [7] = assay: Antibacterial activity against methicillin-resistant Staphylococcus aureus BRS3 measured after overnight incubation by broth double-dilution method; type: functional; in short: as §1
Staphylococcus aureus [8] = assay: Antibacterial activity against methicillin-resistant Staphylococcus aureus C1 measured after overnight incubation by broth double-dilution method; type: functional; in short: as §1
Staphylococcus aureus [9] = assay: Antibacterial activity against methicillin-resistant Staphylococcus aureus C2 measured after overnight incubation by broth double-dilution method; type: functional; in short: as §1
Staphylococcus aureus [10] = assay: Antibacterial activity against methicillin-resistant Staphylococcus aureus C7 measured after overnight incubation by broth double-dilution method; type: functional; in short: as §1
Staphylococcus aureus [11] = assay: Antibacterial activity against methicillin-resistant Staphylococcus aureus C14 measured after overnight incubation by broth double-dilution method; type: functional; in short: as §1
Staphylococcus aureus [12] = assay: Antibacterial activity against methicillin-resistant Staphylococcus aureus C16 measured after overnight incubation by broth double-dilution method; type: functional; in short: as §1
Staphylococcus aureus [13] = assay: Antibacterial activity against methicillin-resistant Staphylococcus aureus C19 measured after overnight incubation by broth double-dilution method; type: functional; in short: as §1
Staphylococcus aureus [14] = assay: Antibacterial activity against methicillin-resistant Staphylococcus aureus G1 measured after overnight incubation by broth double-dilution method; type: functional; in short: as §1
Staphylococcus aureus [15] = assay: Antibacterial activity against methicillin-resistant Staphylococcus aureus G6 measured after overnight incubation by broth double-dilution method; type: functional; in short: as §1
Staphylococcus aureus [16] = assay: Antibacterial activity against methicillin-resistant Staphylococcus aureus G12 measured after overnight incubation by broth double-dilution method; type: functional; in short: as §1
Staphylococcus aureus [17] = assay: Antibacterial activity against methicillin-resistant Staphylococcus aureus G14 measured after overnight incubation by broth double-dilution method; type: functional; in short: as §1
Staphylococcus aureus [18] = assay: Antibacterial activity against methicillin-resistant Staphylococcus aureus NRS4 measured after overnight incubation by broth double-dilution method; type: functional; in short: as §1
Staphylococcus aureus [19] = assay: Antibacterial activity against methicillin-resistant Staphylococcus aureus NRS51 measured after overnight incubation by broth double-dilution method; type: functional; in short: as §1
Staphylococcus aureus [20] = assay: Antibacterial activity against methicillin-resistant Staphylococcus aureus NRS77 measured after overnight incubation by broth double-dilution method; type: functional; in short: as §1
Staphylococcus aureus [21] = assay: Antibacterial activity against methicillin-resistant Staphylococcus aureus S14 measured after overnight incubation by broth double-dilution method; type: functional; in short: as §1
Staphylococcus aureus [22] = assay: Antibacterial activity against methicillin-resistant Staphylococcus aureus S17 measured after overnight incubation by broth double-dilution method; type: functional; in short: as §1
Staphylococcus aureus [23] = assay: Antibacterial activity against methicillin-resistant Staphylococcus aureus S22 measured after overnight incubation by broth double-dilution method; type: functional; in short: as §1
Staphylococcus aureus [24] = assay: Antibacterial activity against methicillin-resistant Staphylococcus aureus S24 measured after overnight incubation by broth double-dilution method; type: functional; in short: as §1
Staphylococcus aureus [25] = assay: Antibacterial activity against methicillin-resistant Staphylococcus aureus USA100 measured after overnight incubation by broth double-dilution method; type: functional; in short: as §1
Staphylococcus aureus [26] = assay: Antibacterial activity against methicillin-resistant Staphylococcus aureus USA200 measured after overnight incubation by broth double-dilution method; type: functional; in short: as §1
Staphylococcus aureus [27] = assay: Antibacterial activity against methicillin-resistant Staphylococcus aureus USA300 measured after overnight incubation by broth double-dilution method; type: functional; in short: as §1
Staphylococcus aureus [28] = assay: Antibacterial activity against methicillin-resistant Staphylococcus aureus USA600 measured after overnight incubation by broth double-dilution method; type: functional; in short: as §1
[29] = tested on: Staphylococcus epidermidis; assay: Antibacterial activity against Staphylococcus epidermidis ATCC 35984 measured after overnight incubation by broth double-dilution method; type: functional; details: RP62A
In short: (§2)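 MIC by broth double-dilution in Mueller-Hinton medium. Re-testing at the time-kill inoculum used 1×10^6 CFU/mL.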

Enterococcus faecalis [30] = assay: Antibacterial activity against Enterococcus faecalis ATCC 29212 measured after overnight incubation by broth double-dilution method; type: functional; in short: as §2
Enterococcus faecalis [31] = assay: Antibacterial activity against Enterococcus faecalis ATCC 49533 measured after overnight incubation by broth double-dilution method; type: functional; in short: as §2
Enterococcus faecium = assay: Antibacterial activity against Enterococcus faecium BM4105-RF measured after overnight incubation by broth double-dilution method; type: functional; in short: as §1
Enterococcus = assay: Antibacterial activity against Vancomycin-resistant Enterococcus measured after overnight incubation by broth double-dilution method; type: functional; in short: as §1
Listeria monocytogenes = assay: Antibacterial activity against Listeria monocytogenes ATCC 19115 measured after overnight incubation by broth double-dilution method; type: functional; in short: as §2
[32] = tested on: Mycolicibacterium smegmatis; assay: Antibacterial activity against Mycobacterium smegmatis MC2-155 measured after overnight incubation by broth double-dilution method; type: functional; details: str. MC2 155; in short: as §1
[33] = Cytotoxicity against HEK293 cells assessed as cell death up to 10 ug/ml measured after 24 hrs by resazurin dye-based fluorescence analysis relative to untreated control; type: toxicity; details: human, hek293, 24 h
Staphylococcus aureus [34] = assay: Antibacterial activity against methicillin-resistant Staphylococcus aureus S22 using 1 10^6CFU/ml measured after overnight incubation by broth double-dilution method; type: functional

Row | SMILES | MIC (Staphylococcus aureus [1]) [µg/mL] | MIC (Staphylococcus aureus [2]) [µg/mL] | MIC (Staphylococcus aureus [3]) [µg/mL] | MIC (Staphylococcus aureus [4]) [µg/mL] | MIC (Staphylococcus aureus [5]) [µg/mL] | MIC (Staphylococcus aureus [6]) [µg/mL] | MIC (Staphylococcus aureus [7]) [µg/mL] | MIC (Staphylococcus aureus [8]) [µg/mL] | MIC (Staphylococcus aureus [9]) [µg/mL] | MIC (Staphylococcus aureus [10]) [µg/mL] | MIC (Staphylococcus aureus [11]) [µg/mL] | MIC (Staphylococcus aureus [12]) [µg/mL] | MIC (Staphylococcus aureus [13]) [µg/mL] | MIC (Staphylococcus aureus [14]) [µg/mL] | MIC (Staphylococcus aureus [15]) [µg/mL] | MIC (Staphylococcus aureus [16]) [µg/mL] | MIC (Staphylococcus aureus [17]) [µg/mL] | MIC (Staphylococcus aureus [18]) [µg/mL] | MIC (Staphylococcus aureus [19]) [µg/mL] | MIC (Staphylococcus aureus [20]) [µg/mL] | further results
1 | O=c1c2ccccc2sn1-c1cccc2ccccc12 | > 125 | 2 (≈ 7.21 µM) | 0.5 (≈ 1.8 µM) | 0.5 (≈ 1.8 µM) | 1 (≈ 3.61 µM) | 0.5 (≈ 1.8 µM) | 2 (≈ 7.21 µM) | 2 (≈ 7.21 µM) | 0.5 (≈ 1.8 µM) | 1 (≈ 3.61 µM) | 2 (≈ 7.21 µM) | 15.6 (≈ 56.2 µM) | 0.5 (≈ 1.8 µM) | 2 (≈ 7.21 µM) | 0.5 (≈ 1.8 µM) | 0.5 (≈ 1.8 µM) | 2 (≈ 7.21 µM) | 2 (≈ 7.21 µM) | 1 (≈ 3.61 µM) | 2 (≈ 7.21 µM) | MIC (Staphylococcus aureus [21]): ≤ 0.25 µg/mL; MIC (Staphylococcus aureus [22]): 1 µg/mL (≈ 3.61 µM); MIC (Staphylococcus aureus [23]): 1 µg/mL (≈ 3.61 µM); MIC (Staphylococcus aureus [24]): 0.5 µg/mL (≈ 1.8 µM); MIC (Staphylococcus aureus [25]): 0.5 µg/mL (≈ 1.8 µM); MIC (Staphylococcus aureus [26]): 2 µg/mL (≈ 7.21 µM); MIC (Staphylococcus aureus [27]): 2 µg/mL (≈ 7.21 µM); MIC (Staphylococcus aureus [28]): 2 µg/mL (≈ 7.21 µM); MIC [29]: 0.25 µg/mL (≈ 0.901 µM); MIC (Enterococcus faecalis [30]): > 125 µg/mL; MIC (Enterococcus faecalis [31]): > 125 µg/mL; MIC (Enterococcus faecium): > 125 µg/mL; MIC (Enterococcus): 0.5 µg/mL (≈ 1.8 µM); MIC (Listeria monocytogenes): 2 µg/mL (≈ 7.21 µM); MIC [32]: 1 µg/mL (≈ 3.61 µM); Activity [33]: > 20%
2 | O=c1c2ccccc2sn1-c1cccc(Br)c1 | 7.8 (≈ 25.5 µM) | 7.8 (≈ 25.5 µM) | 3.9 (≈ 12.7 µM) | 2 (≈ 6.53 µM) | 7.8 (≈ 25.5 µM) | 3.9 (≈ 12.7 µM) | 7.8 (≈ 25.5 µM) | 3.9 (≈ 12.7 µM) | 3.9 (≈ 12.7 µM) | 3.9 (≈ 12.7 µM) | 7.8 (≈ 25.5 µM) | 3.9 (≈ 12.7 µM) | 3.9 (≈ 12.7 µM) | 3.9 (≈ 12.7 µM) | 3.9 (≈ 12.7 µM) | 7.8 (≈ 25.5 µM) | 7.8 (≈ 25.5 µM) | 7.8 (≈ 25.5 µM) | 3.9 (≈ 12.7 µM) | 3.9 (≈ 12.7 µM) | MIC (Staphylococcus aureus [21]): 0.5 µg/mL (≈ 1.63 µM); MIC (Staphylococcus aureus [22]): 3.9 µg/mL (≈ 12.7 µM); MIC (Staphylococcus aureus [23]): > 125 µg/mL; MIC (Staphylococcus aureus [24]): 3.9 µg/mL (≈ 12.7 µM); MIC (Staphylococcus aureus [25]): 3.9 µg/mL (≈ 12.7 µM); MIC (Staphylococcus aureus [26]): 7.8 µg/mL (≈ 25.5 µM); MIC (Staphylococcus aureus [27]): 3.9 µg/mL (≈ 12.7 µM); MIC (Staphylococcus aureus [28]): 7.8 µg/mL (≈ 25.5 µM); MIC [29]: 3.9 µg/mL (≈ 12.7 µM); MIC (Enterococcus faecalis [30]): 15.6 µg/mL (≈ 50.9 µM); MIC (Enterococcus faecalis [31]): > 125 µg/mL; MIC (Enterococcus faecium): 15.6 µg/mL (≈ 50.9 µM); MIC (Enterococcus): 7.8 µg/mL (≈ 25.5 µM); MIC (Listeria monocytogenes): 3.9 µg/mL (≈ 12.7 µM); MIC [32]: 3.9 µg/mL (≈ 12.7 µM); Activity (Staphylococcus aureus [34]): Active
